Measured values from ChEMBL document CHEMBL4480403, “DDX3X Helicase Inhibitors as a New Strategy To Fight the West Nile Virus Infection” (J Med Chem, 2019).

Experiments:
Huh-7 = assay: (§1) Cytotoxicity against human HuH7 cells after 3 days by MTT assay; assay type: cell-based; settings: Homo sapiens, Huh-7, 72 h
In short: (§2)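 Huh7 cells (2.5 × 10^4 per well) adhered overnight. Confluent monolayers washed, then treated with compound (final 100–0.01 μM) or DMSO control for 3 days at 37°C. Viability by MTT, absorbance 570 nm, expressed relative to DMSO-treated cells.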

West Nile virus [1] = assay: Antiviral activity against West Nile virus infected in human HuH7 cells incubated for 4 days by crystal violet staining based plaque reduction assay; assay type: functional, organism-based; settings: Huh-7, 96 h
In short: (§3)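 Huh7 cells (2.5 × 10^5 per well, overnight) infected with lineage 2 WNV at MOI 0.1 for 1 h at 37°C, washed, then compound added in 10-fold dilutions (final 100–0.01 μM) with DMSO as virus control. Agarose overlay, 4 days at 37°C, methanol fixation, crystal violet staining. PFU relative to DMSO; IC50 by exponential fit at 50% PFU. Duplicates, repeated at least twice.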

West Nile virus [2] = assay: Antiviral activity against West Nile virus infected in African green monkey Vero cells incubated for 4 days by crystal violet staining based plaque reduction assay; assay type: functional, organism-based; settings: 96 h
In short: (§4)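 Cell monolayers at 80–90% confluence were infected with WNV lineage 2 strain at MOI 0.1 for 1 h at 37°C with 5% CO2, then washed. DMSO vehicle or compound (final 100, 10, 1, 0.1, 0.01 μM) was added in duplicate under a 0.5% agarose overlay. Ribavirin served as reference. After methanol fixation and 0.1% crystal violet staining, PFU were expressed relative to DMSO control. IC50 was interpolated at 50% PFU; experiments were repeated at least twice.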

West Nile virus [3] = assay: Antiviral activity against West Nile virus infected in human A549 cells incubated for 4 days by crystal violet staining based plaque reduction assay; assay type: functional, organism-based; settings: A549, 96 h; in short: as §4
West Nile virus [4] = assay: Antiviral activity against West Nile virus; assay type: functional, organism-based; in short: as §3
[5] = biological target: ATP-dependent RNA helicase DDX3X (Homo sapiens, UniProt O00571); assay: Inhibition of full length His-tagged human DDX3X expressed in Escherichia coli assessed as reduction in DDX3X helicase activity using FAM-labeled double stranded RNA as substrate after 40 mins by FRET assay relative to control
In short: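 Recombinant His-tagged full-length DDX3X expressed in E. coli, Ni-NTA purified. Unwinding of FAM-labelled dsRNA, with capture strand at 100 nM, in Tris-HCl pH 8, 70 mM KCl, 2 mM MgCl2, 2 mM DTT, 2 mM ATP. Started with DDX3X, 37°C, 40 min, fluorescence read every 30 s. Initial slope gives unwinding rate; IC50 by nonlinear regression of triplicates.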

[6] = biological target: T1, ATP-dependent RNA helicase DDX1 (Homo sapiens, UniProt Q92499); assay: Inhibition of human DDX1 helicase activity
T1 sequence (Q92499 whole entry): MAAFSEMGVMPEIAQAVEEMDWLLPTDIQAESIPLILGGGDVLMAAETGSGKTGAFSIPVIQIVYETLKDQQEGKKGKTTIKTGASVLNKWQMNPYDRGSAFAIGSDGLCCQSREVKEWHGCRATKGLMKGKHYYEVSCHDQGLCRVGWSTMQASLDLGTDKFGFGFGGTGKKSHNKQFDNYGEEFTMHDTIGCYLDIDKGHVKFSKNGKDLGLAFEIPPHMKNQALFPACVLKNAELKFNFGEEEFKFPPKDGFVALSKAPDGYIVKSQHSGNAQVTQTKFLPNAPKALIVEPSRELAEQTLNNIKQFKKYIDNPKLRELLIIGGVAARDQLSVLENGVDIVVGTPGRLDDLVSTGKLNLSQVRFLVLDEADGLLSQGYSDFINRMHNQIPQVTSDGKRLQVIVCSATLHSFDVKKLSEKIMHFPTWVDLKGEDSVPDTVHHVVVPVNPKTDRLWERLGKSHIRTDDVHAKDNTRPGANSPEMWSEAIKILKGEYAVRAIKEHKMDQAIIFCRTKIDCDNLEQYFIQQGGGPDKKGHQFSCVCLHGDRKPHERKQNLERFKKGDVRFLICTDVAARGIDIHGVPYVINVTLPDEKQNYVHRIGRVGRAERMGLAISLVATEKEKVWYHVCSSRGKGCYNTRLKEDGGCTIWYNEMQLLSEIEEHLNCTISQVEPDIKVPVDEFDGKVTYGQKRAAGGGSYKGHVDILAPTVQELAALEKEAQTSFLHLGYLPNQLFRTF

[7] = as §1; assay type: cell-based, Huh-7; settings: human, HuH7 cells; in short: as §2
[8] = Apparent permeability of the compound by PAMPA; assay type: ADME
In short: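 PAMPA: 0.5 mM donor solution in pH 7.4 phosphate buffer, diluted from 1 mM DMSO stock. Filter coated with 1% phosphatidylcholine in dodecane; acceptor 50% DMSO in buffer. Incubated 5 h at room temperature with shaking. Donor and acceptor quantified by LC-UV at 280 nm and Papp calculated. Three plates on different days.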

[9] = Metabolic stability in human liver microsomes at 50 uM after 60 mins in presence of NADPH-generating system by LC-UV-MS analysis; assay type: ADME, Microsome; settings: read-out: Stability
In short: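 Compound at 50 μM final (DMSO ≤2%) incubated with human liver microsomes (0.2 mg/mL) and NADPH-generating system in 125 mM phosphate buffer pH 7.4, 37 °C, 60 min. Remaining compound measured by LC-ESI-MS in positive ion mode, with UV at 280 nm.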

ATP-dependent RNA helicase DDX3X, sequence (O00571 2-662 limits assumed): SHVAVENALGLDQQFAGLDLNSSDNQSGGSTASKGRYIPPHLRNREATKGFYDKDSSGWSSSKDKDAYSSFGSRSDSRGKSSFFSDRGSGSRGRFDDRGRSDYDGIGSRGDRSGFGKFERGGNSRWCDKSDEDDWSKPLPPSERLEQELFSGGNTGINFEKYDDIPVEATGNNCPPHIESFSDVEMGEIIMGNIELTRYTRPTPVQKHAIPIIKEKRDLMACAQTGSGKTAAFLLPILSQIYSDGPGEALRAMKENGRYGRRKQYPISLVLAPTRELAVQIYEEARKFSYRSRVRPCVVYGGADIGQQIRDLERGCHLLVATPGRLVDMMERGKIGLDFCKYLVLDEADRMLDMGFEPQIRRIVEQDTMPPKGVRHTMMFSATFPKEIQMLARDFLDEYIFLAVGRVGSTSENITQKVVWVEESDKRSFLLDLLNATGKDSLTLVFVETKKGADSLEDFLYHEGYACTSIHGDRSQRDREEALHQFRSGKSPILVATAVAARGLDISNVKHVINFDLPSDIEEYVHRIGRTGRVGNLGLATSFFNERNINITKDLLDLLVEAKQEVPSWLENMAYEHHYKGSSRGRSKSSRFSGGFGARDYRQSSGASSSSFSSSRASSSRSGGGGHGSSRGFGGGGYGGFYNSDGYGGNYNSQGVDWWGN

SMILES	EC50 (West Nile virus [1]) [µM]	EC50 (West Nile virus [4]) [µM]	inhibition [5] [%]	CC50 at 72 h [7] [µM]	also measured
NC(=O)c1ncn([C@@H]2O[C@H](CO)[C@@H](O)[C@H]2O)n1 [RIBAVIRIN]	90 to 95.5	71.2	–	–	IC50 (Huh-7): > 200 µM; EC50 (West Nile virus [2]): 95 µM; EC50 (West Nile virus [3]): 46 µM
C[C@@]1(O)[C@H](O)[C@@H](CO)O[C@H]1n1cnc2c(N)ncnc21	–	5.1	–	–	–
CC(C)CCc1cn(-c2cccc(S(=O)(=O)Nc3ccccc3C(F)(F)F)c2)nn1	–	–	96	–	–
CCCCc1cn(-c2cccc(S(=O)(=O)Nc3ccccc3OC)c2)nn1	–	–	98	–	–
O=S(=O)(Nc1ccccc1C(F)(F)F)c1cccc(-n2cc(-c3ccccc3)nn2)c1	–	–	41	–	–
CCOC(=O)[C@@](C)(O)[C@@H]1C[C@@H](CO[Si](c2ccccc2)(c2ccccc2)C(C)(C)C)O[C@H]1n1cc(F)c(=O)[nH]c1=O	–	27	–	–	–
O=[N+]([O-])c1cccc(S(=O)(=O)Nc2ccccc2O)c1	120	–	98	175	IC50 [6]: > 200 µM; Papp [8]: < 0.1 ×10⁻⁶ cm/s; remaining at 1 h, 50 µM [9]: 98.3%
CCc1cn(-c2cccc(S(=O)(=O)Nc3ccccc3C(F)(F)F)c2)nn1	–	–	71	–	–
C[C@@]1(O)[C@H](O)[C@@H](CO)O[C@H]1n1ccc2c(N)ncnc21 [BETA-2'-C-METHYL-7-DEAZA-ADENOSINE]	–	4.5	–	–	–
CCCCc1cn(-c2cccc(S(=O)(=O)Nc3ccccc3F)c2)nn1	> 200	–	24	> 200	–
CCCCc1cn(-c2cccc(S(=O)(=O)Nc3ccccc3C)c2)nn1	39.9	–	59	> 200	–
CCCCc1cn(-c2cccc(S(=O)(=O)Nc3cccc4cnccc34)c2)nn1	55	–	99	> 200	IC50 [6]: > 200 µM; Papp [8]: 0.68 ×10⁻⁶ cm/s; remaining at 1 h, 50 µM [9]: 98%
